# SMARCA2 act = activators of SMARCA2 function | MG213 cells, MMTV-luciferase reporter, dexamethasone, overnight | activation, % at 9.1 µM | 370,000 tested, 1% active | AID 652017; in the data active means activation above about 7.8%
# Efflux pump inh = inhibitors of Candida antifungal efflux pumps expressed in yeast. S. cerevisiae Candida pump triplex, Nile Red efflux. inhibition, % at 10 µM. 330,000 tested, 0.44% active. AID 485275;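 active means plate passing quality check with inhibition over a set limit, or well fluorescence over plate mean plus 4 SD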;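 further: Nile Red retained in pooled yeast measured as flow cytometry median fluorescence; higher means more Nile Red kept so more efflux inhibition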
# Tb MetRS inh = blocks T. brucei methionyl-tRNA synthetase activity; purified T. brucei MetRS, ATP depletion, Kinase-Glo luminescence; inhibition, % at 11.9 µM; 360,000 tested, 0.4% active;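 active means inhibition above a per-plate cutoff of the control wells' mean inhibition plus 3 SD, cut at about 5.5% in these data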
#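 Material – parasite MetRS enzyme · Medium – HEPES-MgCl2-KCl buffer plus DTT, spermine, BSA, pyrophosphatase · Reagent – ATP, methionine and E. coli bulk tRNA substrates · Times – 15 min enzyme-compound preincubation, 2 h reaction, 10 min detection, 25 °C · Measured by – luminescence of leftover ATP · Evaluation – percent inhibition relative to median high and low control wells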
# TAG inh = triacylglycerol accumulation inhibition; H9c2 cells, Nile Red lipid (TAG) fluorescence; cells loaded with 200 µM oleic acid; 230,000 tested, 0.66% active; inhibition, % at 12.5 µM;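 active means pattern-corrected inhibition of lipid staining of at least 50% with the nuclear-stain viability signal not falling by more than 50%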
# AHR activator = activators of human aryl hydrocarbon receptor; 320,000 tested, 2.5% active; P35869; AHR-responsive luciferase reporter cells, luminescence; activation, % at 5 µM; in the data active means activation above about 47%
# Target sequence (P35869 whole entry, looked up): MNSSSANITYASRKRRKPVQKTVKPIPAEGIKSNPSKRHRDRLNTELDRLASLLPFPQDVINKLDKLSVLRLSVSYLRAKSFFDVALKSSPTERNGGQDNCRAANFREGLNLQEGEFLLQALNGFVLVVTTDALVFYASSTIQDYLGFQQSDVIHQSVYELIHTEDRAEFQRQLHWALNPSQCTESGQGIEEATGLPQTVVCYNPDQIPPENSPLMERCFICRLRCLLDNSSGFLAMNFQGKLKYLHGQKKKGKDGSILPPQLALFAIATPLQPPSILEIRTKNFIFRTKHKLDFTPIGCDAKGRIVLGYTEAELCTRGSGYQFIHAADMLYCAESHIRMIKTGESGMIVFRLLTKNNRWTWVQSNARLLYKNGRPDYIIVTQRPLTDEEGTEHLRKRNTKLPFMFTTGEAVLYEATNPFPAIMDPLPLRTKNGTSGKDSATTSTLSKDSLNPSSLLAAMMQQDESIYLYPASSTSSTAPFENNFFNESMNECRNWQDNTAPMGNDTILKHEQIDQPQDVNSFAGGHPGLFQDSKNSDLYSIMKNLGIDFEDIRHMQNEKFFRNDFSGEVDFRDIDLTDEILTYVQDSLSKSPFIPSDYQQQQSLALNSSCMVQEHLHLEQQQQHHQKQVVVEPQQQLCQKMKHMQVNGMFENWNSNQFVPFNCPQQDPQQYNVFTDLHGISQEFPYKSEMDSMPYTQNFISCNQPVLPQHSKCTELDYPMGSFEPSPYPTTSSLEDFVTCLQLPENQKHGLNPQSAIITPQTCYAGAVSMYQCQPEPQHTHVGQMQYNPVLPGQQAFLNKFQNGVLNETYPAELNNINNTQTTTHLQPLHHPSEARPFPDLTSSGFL
# Yeast cmpd fluor = compound fluorescence in yeast efflux pump counter-screen | fluorescence ratio to DMSO, % at 10 µM | shares compounds with Efflux pump inh | 1,700 tested, 4% active | AID 588517 | S. cerevisiae AD/pABC3, flow cytometry;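 active means fluorescence ratio to DMSO above its plate's cutoff, the plate mean ratio plus 5 SD, cut at about 210% in these data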;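 further: unstained yeast with no Nile Red so the signal is compound autofluorescence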
# Mdr1 pump inh = Candida Mdr1 efflux pump inhibition; shares compounds with Efflux pump inh; S. cerevisiae AD/CaMDR1, Nile Red efflux, flow cytometry; inhibition, % at 10 µM; 1,700 tested, 1% active; AID 588518; in the data active means inhibition above about 26%;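 further: higher means more Nile Red retained so more efflux inhibition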
# Cdr2 pump inh = Candida Cdr2 efflux pump inhibition | S. cerevisiae AD/CaCDR2, Nile Red retention, flow cytometry | 1,700 tested, 4% active | Nile Red retention ratio vs DMSO, % at 10 µM | shares compounds with Efflux pump inh; in the data active means Nile Red retention ratio vs DMSO above about 190%;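 further: higher ratio means more blocking of Cdr2 efflux of the dye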
# Cdr1 pump inh = blocks the Candida albicans Cdr1 efflux pump in yeast. S. cerevisiae AD/CaCDR1, Nile Red efflux, flow cytometry. 1,700 tested, 1% active. shares compounds with Efflux pump inh. AID 588522. inhibition, % at 10 µM;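 active means inhibition above the screen-wide mean plus twice its standard deviation, cut at about 32% in these data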
# A number is an active result; - = inactive; . = not tested or not shown. Compounds with a hit are over-represented: about 4.1% of the library has one in this group of screens.
SMILES,SMARCA2 act,Efflux pump inh,Tb MetRS inh,TAG inh,AHR activator,Yeast cmpd fluor,Mdr1 pump inh,Cdr2 pump inh,Cdr1 pump inh
Cc1nc2ccccc2c(=O)n1CCc1ccc(O)cc1,-,-,-,.,-,.,.,.,.
CC(C)CNC(=O)OCc1cn(Cc2ccccc2)nn1,-,.,.,.,.,.,.,.,.
Fc1ccc(-c2nc3ccccn3c2NCc2ccc3c(c2)OCO3)cc1,-,-,-,-,-,.,.,.,.
CCCC[C@@H]1C(=O)N2N=Cc3cc(C)c(C)cc3[C@H]2N2N=Cc3cc(C)c(C)cc3[C@@H]12,-,.,.,.,.,.,.,.,.
COc1ccc(S(=O)(=O)Nc2cc3c4c(oc3c3ccccc23)CC(C)(C)CC4=O)cc1,-,-,-,-,-,.,.,.,.
COCC1CN(CCc2ccc(F)cc2)S(=O)(=O)c2c(F)cccc2O1 (stereo unspecified),-,.,.,.,.,.,.,.,.
O=C(Nc1ccc(NC(=O)c2cccnc2)cc1)c1ccccc1,-,-,-,.,-,.,.,.,.
Cn1c(=O)c2cc(S(=O)(=O)NCCC(=O)NC3CCCCCCC3)ccc2n(C)c1=O,.,8.2,-,.,-,-,-,-,-
CCOC(=O)c1nn(-c2ccc(OCC)cc2)c(C)c1C(C)=O,-,1.8,-,.,-,-,-,-,-
O=C(CSc1ccccc1F)Nc1ccc(N2CCOCC2)cc1,-,0.8,-,-,-,-,-,-,-
CCOc1ccc(NC(=O)CCNS(=O)(=O)c2ccc3c(c2)c(=O)n(C)c(=O)n3C)cc1,.,6.7,-,.,-,-,-,-,-
N=C1/C(=C/c2cccs2)C(=O)N=C2SN=C(SCc3ccccc3)N12,-,-,-,-,-,.,.,.,.
COc1ccc(/C=C2\SC(=S)N(CCCC(=O)Nc3cccc(C(=O)O)c3)C2=O)cc1OC,-,7.2,-,-,-,-,-,-,-
C/C(=N\NC(=O)c1nnn(-c2nonc2N)c1CSc1ccccc1)c1ccc2c(c1)OCO2,-,1.0,-,.,-,-,-,-,-
COC/C=C/C1=CC2=CC(=O)C(C)(OC(=O)c3cnc4ccccc4n3)C(=O)C2=CN1CC(C)C (stereo unspecified),.,0.9,-,-,-,-,-,-,-
CCn1ncc(Br)c1C(=O)Nc1sc2c(c1C(=O)OC)CCC2,-,-,-,.,-,-,-,-,-
COc1ccc(/C=C(\C#N)C(=O)Nc2cc(S(=O)(=O)N3CCCCC3)ccc2N2CCCCC2)cc1,-,0.5,-,.,-,-,-,-,-
COc1ccccc1CNS(=O)(=O)c1ccc2c(c1)CC(C)N2C(=O)C1CCC1 (stereo unspecified),-,-,-,.,-,-,-,-,-
CSc1nsc(SC)c1C(=O)NC(=O)Nc1cccnc1,-,0.8,-,-,-,-,-,-,-
COc1ccccc1NC(=O)C1CCN(S(=O)(=O)c2cccs2)CC1,-,172,-,-,-,-,-,-,-
COC(=O)c1nn(-c2ccccc2)nc1-c1nn(-c2ccccc2)nc1C(=O)OC,-,0.4,-,-,-,-,-,-,-
O=C(CN1CCN(S(=O)(=O)c2ccccc2F)CC1)Nc1ccccc1C(=O)c1ccccc1,-,0.5,-,-,-,-,-,-,-
CC(C)(C)c1cc(C(c2cccnc2)N2CCN(CCO)CC2)cc(C(C)(C)C)c1O (stereo unspecified),-,0.4,-,.,-,-,-,-,-
COc1ccc(C(=O)OCC(=O)NCCN2C(=O)CSC2=O)cc1,-,-,-,-,-,-,-,-,-
Cc1c(-c2cccc(Cl)c2)nc2ccccc2c1C(=O)OC/C(O)=C(\C#N)c1nc2ccccc2[nH]1,-,2.5,-,-,-,-,-,-,-
SMILES,SMARCA2 act,Efflux pump inh,Tb MetRS inh,TAG inh,AHR activator,Yeast cmpd fluor,Mdr1 pump inh,Cdr2 pump inh,Cdr1 pump inh
COC(=O)c1c(NC(=O)c2ccn(C)n2)sc2c1CCC2,-,-,-,-,-,-,-,-,-
CC1Cc2ccccc2N1S(=O)(=O)c1cccc(C(=O)N2CCCCC2)c1 (stereo unspecified),-,.,-,-,.,.,.,.,.
CCn1ncc(Br)c1C(=O)Nc1cc(C)cc(C)c1,-,6.5,-,.,-,-,-,-,-
Cc1n[nH]c(C)c1S(=O)(=O)NCCc1ccccc1F,-,.,.,.,.,.,.,.,.
CCOc1ccc(NC(=O)N2CCC(n3c(=O)[nH]c4ccccc43)CC2)cc1,-,0.8,-,-,-,-,-,-,-
Cc1cc(C)c(O)c(C(=O)CC2CC(=O)NC(=O)C2)c1,-,.,.,.,.,.,.,.,.
Cc1ccc(NC(=O)CNCc2ccccc2OCC(=O)Nc2ccc(I)cc2)cc1,-,.,.,.,.,.,.,.,.

# High-throughput results deposited in PubChem by several laboratories.
